Data reported in ChEMBL document CHEMBL3352761, “Synthesis, antitumor activity, and mechanism of action of benzo[b]chromeno[6,5-g][1,8]naphthyridin-7-one analogs of acronycine” (J Med Chem, 2014).
Active and inactive are the calls of the source. The rule behind the calls is not given here.

Legend:
L1210 [1] = experiment: Cytotoxicity against mouse L1210 cells after 48 hrs by MTT assay; format: functional, cell-based; details: L1210, 48 h
[2] = Cytotoxicity against human KB-3-1 cells after 96 hrs by MTT assay; format: functional, cell-based; details: KB 3-1, 96 h
[3] = Induction of 117-bp DNA (unknown origin) alkylation assessed as incubation time required to obtain maximum of covalent drug/DNA complex incubated for 5 mins to 24 hrs by gel shift assay
MC-38 = experiment: Antitumor activity against mouse C38 cells xenografted in mouse assessed as inhibition of tumor growth at 4 mg/kg, iv administered on day 12 and 24; format: functional
[4] = Induction of 117-bp DNA (unknown origin) alkylation incubated for 5 mins to 24 hrs by gel shift assay
How it was run: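 117-bp pBS plasmid fragment (EcoRI/PvuII cut), 32P-labelled at EcoRI end, gel-purified. Incubated with drug (rising concentrations up to 50 μM, or fixed 50 μM for kinetics) in 1 mM Na cacodylate pH 7.0, dark, room temperature. Covalent complex seen as shifted band on native 6% PAGE in TBE, phosphorimaging; T1/2 taken as time to half-maximal shift.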

[5] = Induction of 117-bp DNA (unknown origin) alkylation assessed as incubation time required to obtain half of maximum of covalent drug/DNA complex incubated for 5 mins to 24 hrs by gel shift assay
How it was run: (§1)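 117-bp pBS EcoRI/PvuII fragment, 32P-end-labelled at EcoRI site, gel-purified; incubated with 50 μM drug in 1 mM Na cacodylate pH 7.0, dark, room temperature, 5 min to 24 h; 6% native polyacrylamide gel in TBE pH 8.3, ~5 h at 300 V; phosphorimaging of shifted band; T1/2 = time to half-maximal gel shift from quantification plots; nd if no maximum reached.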

L1210 [6] = experiment: Induction of cell cycle arrest in mouse L1210 cells assessed as accumulation at S phase at 10 uM incubated for 21 hrs by propidium iodide staining based flow cytometry (reference value: 32%); format: functional
L1210 [7] = experiment: Induction of cell cycle arrest in mouse L1210 cells assessed as accumulation at S phase at 5 uM incubated for 21 hrs by propidium iodide staining based flow cytometry (reference value: 32%); format: functional
L1210 [8] = experiment: Induction of cell cycle arrest in mouse L1210 cells assessed as accumulation at S phase at 2.5 uM incubated for 21 hrs by propidium iodide staining based flow cytometry (reference value: 32%); format: functional
[9] = Induction of 117-bp DNA (unknown origin) alkylation at 50 uM incubated for 24 hrs by gel shift assay
How it was run: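 Labelled 117-bp DNA fragment incubated with drug at increasing concentrations up to 50 μM in 1 mM Na cacodylate pH 7.0, dark, room temperature, 2 or 24 h; native polyacrylamide electrophoresis; bound/free ratio quantified relative to a 50 μM reference alkylator control; scored strong, weak (no plateau by 24 h) or none.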

[10] = Induction of 117-bp DNA (unknown origin) alkylation assessed as incubation time required to obtain half of maximum of covalent drug/DNA complex at 50 uM incubated for 5 mins to 24 hrs by gel shift assay; how it was run: as §1

Activity [4]	T1/2 [5]	SMILES	IC50 (L1210 [1])	IC50 [2]	Activity (L1210 [7])	also measured
–	–	COc1c2c(cc3c1c(=O)c1cc4ccccc4nc1n3C)OC(C)(C)[C@@H](O)[C@H]2O (racemic)	12500 nM	7000 nM	–	–
Active	1 h	COc1cc2c(c3c1c(=O)c1cc4ccccc4nc1n3C)[C@@H](OC(C)=O)[C@@H](OC(C)=O)C(C)(C)O2	190 nM	110 nM	–	Tmax [3]: 3 h; TGI (MC-38): inactive
Active	0.75 h	COc1cc2c(c3c1c(=O)c1cc4ccccc4nc1n3C)[C@@H](O)[C@@H](OC(=O)/C=C/c1ccccc1)C(C)(C)O2 (racemic)	110 nM	30 nM	–	Tmax [3]: 3 h; Activity (L1210 [6]): 66%
Active	–	COc1ccc(/C=C/C(=O)O[C@@H]2[C@H](O)c3c(cc(OC)c4c(=O)c5cc6ccccc6nc5n(C)c34)OC2(C)C)cc1 (racemic)	290 nM	23 nM	76%	–
–	–	COc1cc2c(c3c1c(=O)c1cc4ccccc4nc1n3C)C=CC(C)(C)O2	11000 nM	3700 nM	inactive	–
Active	–	COc1cc2c(c3c1c(=O)c1cc4ccccc4nc1n3C)[C@@H](OC(C)=O)[C@@H](OC(=O)/C=C/c1ccc(C(F)(F)F)cc1)C(C)(C)O2 (racemic)	3800 nM	390 nM	–	Activity (L1210 [8]): 73%
Active	1.5 h	COc1cc2c(c3c1c(=O)c1cc4ccccc4nc1n3C)[C@H](OC(C)=O)[C@H](OC(C)=O)C(C)(C)O2	210 nM	35 nM	–	Tmax [3]: 3 h; TGI (MC-38): Active
–	–	COc1cc2c(c3c1c(=O)c1cc4ccccc4nc1n3C)[C@@H](O)[C@@H](O)C(C)(C)O2 (racemic)	5100 nM	–	–	–
inactive	–	COc1c2c(cc3c1c(=O)c1cc4ccccc4nc1n3C)OC(C)(C)[C@@H](OC(C)=O)[C@H]2OC(C)=O (racemic)	10300 nM	8800 nM	–	–
–	–	COc1c2c(cc3c1c(=O)c1cc4ccccc4nc1n3C)OC(C)(C)C=C2	24000 nM	14000 nM	inactive	–
–	0.333 h	COc1cc2c(c3c1c(=O)c1cc4ccccc4cc1n3C)C(OC(C)=O)C(OC(C)=O)C(C)(C)O2 (single isomer, unassigned; (-))	–	–	–	–
Active	–	COc1c2c(cc3c1c(=O)c1cc4ccccc4nc1n3C)OC(C)(C)[C@H]1OC(=O)O[C@@H]21 (racemic)	20000 nM	12000 nM	68%	–
Active	–	COc1cc2c(c3c1c(=O)c1cc4ccccc4nc1n3C)C(OC(C)=O)C(OC(C)=O)C(C)(C)O2 (racemic)	200 nM	37 nM	68%	Activity [9]: Active; inhibition in vivo at 4 mg/kg (MC-38; C38, 288 h, read-out: TGI): 95%
–	–	COc1cc2c(c3c1c(=O)c1cc4ccccc4nc1n3C)[C@@H](OC(=O)/C=C/c1ccccc1)[C@@H](OC(=O)/C=C/c1ccccc1)C(C)(C)O2 (racemic)	5000 nM	540 nM	–	–
–	–	COc1cc2c(c3c1c(=O)c1ccccc1n3C)C=CC(C)(C)O2 [ACRONINE]	–	3700 nM	–	–
Active	–	COc1cc2c(c3c1c(=O)c1cc4ccccc4nc1n3C)[C@@H](OC(=O)/C=C/c1ccc(C(F)(F)F)cc1)[C@@H](OC(=O)/C=C/c1ccc(C(F)(F)F)cc1)C(C)(C)O2 (racemic)	9100 nM	420 nM	–	Activity (L1210 [6]): 60%
–	0.333 h	COc1cc2c(c3c1c(=O)c1cc4ccccc4cc1n3C)C(OC(C)=O)C(OC(C)=O)C(C)(C)O2 (single isomer, unassigned; (+))	–	–	–	–
Active	–	COc1ccc(/C=C/C(=O)O[C@@H]2c3c(cc(OC)c4c(=O)c5cc6ccccc6nc5n(C)c34)OC(C)(C)[C@@H]2OC(=O)/C=C/c2ccc(OC)cc2)cc1 (racemic)	9600 nM	370 nM	70%	–
Active	–	COc1cc2c(c3c1c(=O)c1cc4ccccc4nc1n3C)[C@H]1OC(=O)O[C@H]1C(C)(C)O2 (racemic)	120 nM	41 nM	76%	–
inactive	–	COc1ccc(/C=C/C(=O)O[C@@H]2[C@H](OC(C)=O)c3c(cc(OC)c4c(=O)c5cc6ccccc6nc5n(C)c34)OC2(C)C)cc1 (racemic)	2900 nM	470 nM	70%	–
Active	0.5 h	COc1cc2c(c3c1c(=O)c1cc4ccccc4cc1n3C)[C@@H](OC(C)=O)[C@@H](OC(C)=O)C(C)(C)O2 (racemic)	–	100 nM	73%	Tmax [3]: 2 h
Active	–	COc1cc2c(c3c1c(=O)c1cc4ccccc4nc1n3C)[C@@H](OC(C)=O)[C@@H](OC(=O)/C=C/c1ccccc1)C(C)(C)O2 (racemic)	2100 nM	320 nM	73%	–
Active	2 h	COc1cc2c(c3c1c(=O)c1cc4ccccc4nc1n3C)[C@@H](O)[C@@H](OC(=O)/C=C/c1ccc(C(F)(F)F)cc1)C(C)(C)O2 (racemic)	90 nM	13 nM	69%	Tmax [3]: 8 h; T1/2 [10]: 2 h
